Data: ChEMBL document CHEMBL4376859, “Prodrugs for nitroreductase-based cancer therapy-3: Antitumor activity of the novel dinitroaniline prodrugs/Ssap-NtrB enzyme suicide gene system: Synthesis, in vitro and in silico evaluation in prostate cancer” (Eur J Med Chem, 2020)
Active and inactive are the calls of the source. The calls are words filed in the database; no cut-off is given here.

Legend:
[1] = Cytotoxicity against human HUVEC cells assessed as cell viability at 9 to 150 uM after 24 hrs by MTT assay relative to control; assay type: cell-based; conditions: read-out: Activity
How it was run: (§1)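 Hep3B hepatoma, PC-3 prostate cancer and HUVEC (healthy control) cells were exposed to nitro compounds at 150, 75, 38, 19 and 9 µM for 24 h and 48 h. Viability was read by MTT assay, and IC50 values were derived from the growth inhibition curves.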

PC-3 [2] = assay: Cytotoxicity against human PC3 cells assessed as reduction in cell viability after 48 hrs by SRB assay; assay type: functional, cell-based
How it was run: (§2)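 Compounds were reduced outside the cells by purified His-tag (Ni column) Ssap-NtrB. The reaction mix held 600 µM NADH and compound (150, 39, 9 µM, or 180, 18, 1.8 nM) and was applied to PC-3 cells. Controls were compound alone in 25 mM Tris/HCl pH 7.5, and enzyme alone at 31 µg/mL. After 48 h, SRB absorbance was read at 492 nm and converted to % viability.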

PC-3 [3] = assay: Cytotoxicity against human PC3 cells assessed as cell viability after 48 hrs by MTT assay; assay type: functional, cell-based; how it was run: as §1
PC-3 [4] = assay: Cytotoxicity against human PC3 cells assessed as cell viability after 24 hrs by MTT assay; assay type: functional, cell-based; how it was run: as §1
Putative nitroreductase [5] = biological target: T1, Putative nitroreductase (Staphylococcus saprophyticus subsp. saprophyticus (strain ATCC 15305 / DSM20229 / NCIMB 8711 / NCTC 7292 / S-41), UniProt Q4A0P1); assay: Substrate activity at Staphylococcus saprophyticus nitroreductase expressed in Escherichia coli BL21 (DE3) assessed as retention time by HPLC analysis; assay type: ADME
T1 sequence (Q4A0P1 whole entry): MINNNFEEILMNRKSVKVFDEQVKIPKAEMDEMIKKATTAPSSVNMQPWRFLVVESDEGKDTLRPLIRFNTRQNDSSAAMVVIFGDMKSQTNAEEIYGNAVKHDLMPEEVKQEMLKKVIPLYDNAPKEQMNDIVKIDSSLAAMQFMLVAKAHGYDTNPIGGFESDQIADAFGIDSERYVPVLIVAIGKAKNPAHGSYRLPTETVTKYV

PC-3 [6] = assay: Cytotoxicity against human PC3 cells assessed as cell viability at 9 to 150 uM after 48 hrs by MTT assay relative to control; assay type: functional; how it was run: as §1
HUVEC [7] = assay: Cytotoxicity against human HUVEC cells assessed as cell viability after 24 hrs by MTT assay; assay type: cell-based; conditions: for IC50: Homo sapiens, HUVEC; how it was run: as §1
PC-3 [8] = assay: Cytotoxicity against human PC3 cells assessed as cell viability at 9 to 150 uM after 24 hrs by MTT assay relative to control; assay type: functional; how it was run: as §1
HUVEC [9] = assay: Cytotoxicity against human HUVEC cells assessed as cell viability after 48 hrs by MTT assay; assay type: cell-based; how it was run: as §1
[10] = Cytotoxicity against human HUVEC cells assessed as cell viability at 9 to 150 uM after 48 hrs by MTT assay relative to control; assay type: cell-based; conditions: read-out: Activity; how it was run: as §1
Hep 3B2 [11] = assay: Cytotoxicity against human Hep3B cells assessed as cell viability after 24 hrs by MTT assay; assay type: functional, cell-based; how it was run: as §1
Hep 3B2 [12] = assay: Cytotoxicity against human Hep3B cells assessed as cell viability after 48 hrs by MTT assay; assay type: functional, cell-based; how it was run: as §1
Hep 3B2 [13] = assay: Cytotoxicity against human Hep3B cells assessed as cell viability at 9 to 150 uM after 24 hrs by MTT assay relative to control; assay type: functional; how it was run: as §1
Putative nitroreductase [14] = biological target: T1, Putative nitroreductase; assay: Substrate activity at Staphylococcus saprophyticus nitroreductase NtrB assessed as enzyme specific activity using NADH as cofactor in Tris-Cl buffer at pH 7.5 by HPLC analysis; assay type: ADME
[15] = Substrate activity at Escherichia coli nitroreductase nfsA assessed as Kcat using NADPH as cofactor in Tris-Cl buffer at pH 7.5 by spectrophotometric method; assay type: ADME
[16] = biological target: T2, Oxygen-insensitive NAD(P)H nitroreductase (Escherichia coli K-12, UniProt P38489); assay: Substrate activity at Escherichia coli nitroreductase nfsB assessed as ratio of Kcat/Km using NADH as cofactor in Tris-Cl buffer at pH 7.5 by spectrophotometric method based Michaelis-Menten plot analysis relative to CB1954/NfsB; assay type: ADME
T2 sequence (P38489 whole entry): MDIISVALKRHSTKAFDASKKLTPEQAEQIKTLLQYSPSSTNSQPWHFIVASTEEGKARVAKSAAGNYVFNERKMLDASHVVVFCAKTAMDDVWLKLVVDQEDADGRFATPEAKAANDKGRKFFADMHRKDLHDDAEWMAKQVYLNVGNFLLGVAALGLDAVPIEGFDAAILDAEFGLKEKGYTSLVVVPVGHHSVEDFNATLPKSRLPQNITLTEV

[17] = biological target: T2, Oxygen-insensitive NAD(P)H nitroreductase; assay: Substrate activity at Escherichia coli nitroreductase nfsB assessed as Kcat using NADH as cofactor in Tris-Cl buffer at pH 7.5 by spectrophotometric method; assay type: ADME
[18] = Substrate activity at Escherichia coli nitroreductase nfsA assessed as ratio of Kcat/Km using NADPH as cofactor in Tris-Cl buffer at pH 7.5 by spectrophotometry based Michaelis-Menten plot analysis; assay type: ADME
[19] = biological target: T2, Oxygen-insensitive NAD(P)H nitroreductase; assay: Substrate activity at Escherichia coli nitroreductase nfsB assessed as Km using NADH as cofactor in Tris-Cl buffer at pH 7.5 by spectrophotometric method based Michaelis-Menten plot analysis; assay type: ADME
nitroreductase nfsA = assay: Substrate activity at Escherichia coli nitroreductase nfsA assessed as Km using NADPH as cofactor in Tris-Cl buffer at pH 7.5 by spectrophotometry based Michaelis-Menten plot analysis; assay type: ADME; conditions: Escherichia coli nitroreductase nfsA enzyme
[20] = Substrate activity at Escherichia coli nitroreductase nfsA assessed as ratio of Kcat/Km using NADPH as cofactor in Tris-Cl buffer at pH 7.5 by spectrophotometric method based Michaelis-Menten plot analysis relative to CB1954/NfsB
[21] = biological target: T2, Oxygen-insensitive NAD(P)H nitroreductase; assay: Substrate activity at Escherichia coli nitroreductase nfsB assessed as ratio of Kcat/Km using NADH as cofactor in Tris-Cl buffer at pH 7.5 by spectrophotometric method based Michaelis-Menten plot analysis; assay type: ADME
Hep 3B2 [22] = assay: Cytotoxicity against human Hep3B cells assessed as cell viability at 9 to 150 uM after 48 hrs by MTT assay relative to control; assay type: functional; how it was run: as §1
Putative nitroreductase [23] = biological target: T1, Putative nitroreductase; assay: Substrate activity at Staphylococcus saprophyticus nitroreductase NtrB assessed as Kcat/Km using NADH as cofactor in Tris-Cl buffer at pH 7.5 by HPLC analysis relative to CB1954/NfsB; assay type: ADME
Putative nitroreductase [24] = biological target: T1, Putative nitroreductase; assay: Substrate activity at Staphylococcus saprophyticus nitroreductase NtrB assessed as Kcat/Km using NADPH as cofactor in Tris-Cl buffer at pH 7.5 by HPLC analysis relative to CB1954/NfsB; assay type: ADME
PC-3 [25] = assay: Cytotoxicity against human PC3 cells […] Staphylococcus saprophyticus nitroreductase NtrB assessed as reduction in cell viability in presence of NADH as cofactor after 48 hrs by SRB assay; assay type: functional, cell-based; conditions: PC-3, 48 h; how it was run: as §2
[26] = substrate: O=[N+]([O-])c1ccc(Nc2ccc3ccccc3c2)c([N+](=O)[O-])c1; assay: Substrate activity at Staphylococcus saprophyticus nitroreductase NtrB assessed as Km using NADPH as cofactor in Tris-Cl buffer at pH 7.5 by HPLC analysis; assay type: ADME
[27] = substrate: Nc1ccccc1Nc1ccc([N+](=O)[O-])cc1[N+](=O)[O-]; assay: (§3) Substrate activity at Staphylococcus saprophyticus nitroreductase NtrB assessed as Km using NADH as cofactor in Tris-Cl buffer at pH 7.5 by HPLC analysis; assay type: ADME
[28] = substrate: O=[N+]([O-])c1ccc(N2CCCCC2)c([N+](=O)[O-])c1; assay: as §3; assay type: ADME
[29] = substrate: O=[N+]([O-])c1ccc(N2CCOCC2)c([N+](=O)[O-])c1; assay: as §3; assay type: ADME
[30] = substrate: O=C(CC(F)(F)F)Nc1cc(N2CCOCC2)c([N+](=O)[O-])cc1[N+](=O)[O-]; assay: as §3; assay type: ADME
[31] = substrate: CCC(=O)Nc1cc(N2CCOCC2)c([N+](=O)[O-])cc1[N+](=O)[O-]; assay: as §3; assay type: ADME
[32] = substrate: O=[N+]([O-])c1cc([N+](=O)[O-])c(Nc2ccc(S(=O)(=O)O)cc2)cc1Nc1ccc(S(=O)(=O)O)cc1; assay: as §3; assay type: ADME

O=[N+]([O-])c1ccc(Nc2ccccc2)c([N+](=O)[O-])c1
viability at 24 h, up to 150 µM [1]: > 80%
Activity (PC-3 [2]): inactive
IC50 (PC-3 [3]): Not Active
IC50 (PC-3 [4]; pc-3): Not Active
Retention_time (Putative nitroreductase [5]): 18.41 min
Activity (PC-3 [6]): >80%
Activity (HUVEC [7]; human, huvec): Non-Toxic
Activity (PC-3 [8]): >80%
Activity (HUVEC [9]; human, huvec): Non-Toxic
viability at 48 h, up to 150 µM [10]: > 80%
IC50 (Hep 3B2 [11]): 84.9 µM
IC50 (Hep 3B2 [12]): 150 µM

O=[N+]([O-])c1cc([N+](=O)[O-])c(Nc2ccc(O)cc2)cc1Nc1ccc(O)cc1
Activity (Hep 3B2 [13]): 51 - 80%
IC50 (PC-3 [3]): Not Active
Retention_time (Putative nitroreductase [5]): 21.2 min
IC50 (HUVEC [7]): 66.7 µM
Activity (PC-3 [8]): >80%
IC50 (HUVEC [9]; Homo sapiens, HUVEC): 150 µM
Activity (Putative nitroreductase [14]): 1.61 U/mg
IC50 (Hep 3B2 [12]): 14.5 µM

CS(=O)(=O)OCCN(CCBr)c1c(C(=O)NCCO)cc([N+](=O)[O-])cc1[N+](=O)[O-]
Kcat [15]: 12 s⁻¹
fold change (FC) [16]: 2.32
Kcat [17]: 60 s⁻¹
Kcat/Km [18]: 120000 M⁻¹ s⁻¹
Km [19]: 4500 µM
Km (nitroreductase nfsA): 100 µM
fold change (FC) [20]: 21.43
Kcat/Km [21]: 13000 M⁻¹ s⁻¹

CCC(=O)Nc1cc(N2CCOCC2)c([N+](=O)[O-])cc1[N+](=O)[O-]
viability at 24 h, up to 150 µM [1]: 51 to 80%
Activity (Hep 3B2 [22]): 51 - 80%
Retention_time (Putative nitroreductase [5]): 20.95 min
fold change (FC) (Putative nitroreductase [23]): 4.73
viability at 48 h, up to 150 µM [10]: 51 to 80%
IC50 (Hep 3B2 [11]): 90.7 µM

CC(C)CC(=O)Nc1cc(N2CCOCC2)c([N+](=O)[O-])cc1[N+](=O)[O-]
viability at 24 h, up to 150 µM [1]: 51 to 80%
Activity (Hep 3B2 [22]): 51 - 80%
Retention_time (Putative nitroreductase [5]): 24.16 min
viability at 48 h, up to 150 µM [10]: 51 to 80%
IC50 (Hep 3B2 [11]): 150 µM

O=[N+]([O-])c1cc([N+](=O)[O-])c(Nc2ccc(Cl)cc2)cc1Nc1ccc(Cl)cc1
Activity (Hep 3B2 [13]): 51 - 80%
Activity (Hep 3B2 [22]): 51 - 80%
IC50 (PC-3 [4]; Homo sapiens, PC-3, 24 h, read-out: IC50): 150 µM
Retention_time (Putative nitroreductase [5]): 35 min
Activity (PC-3 [6]): 51 - 80%
IC50 (HUVEC [7]): 86.5 µM
viability at 48 h, up to 150 µM [10]: 51 to 80%
Activity (Putative nitroreductase [14]): 5.77 U/mg

CC(C)Nc1ccc([N+](=O)[O-])cc1[N+](=O)[O-]
Activity (Hep 3B2 [13]): >80%
viability at 24 h, up to 150 µM [1]: > 80%
Activity (PC-3 [2]): inactive
Activity (Hep 3B2 [22]): 51 - 80%
Retention_time (Putative nitroreductase [5]): 17.94 min
Activity (PC-3 [6]): >80%
Activity (PC-3 [8]): >80%
viability at 48 h, up to 150 µM [10]: > 80%
fold change (FC) (Putative nitroreductase [24]): 0.74
IC50 (PC-3 [25]): 9.77 µM

O=[N+]([O-])c1ccc(Nc2ccc3ccccc3c2)c([N+](=O)[O-])c1
Activity (Hep 3B2 [13]): 51 - 80%
viability at 24 h, up to 150 µM [1]: > 80%
Activity (PC-3 [2]): inactive
Activity (Hep 3B2 [22]): 51 - 80%
Retention_time (Putative nitroreductase [5]): 20.13 min
Activity (PC-3 [6]): >80%
Activity (PC-3 [8]): 51 - 80%
viability at 48 h, up to 150 µM [10]: > 80%
fold change (FC) (Putative nitroreductase [24]): 1.48
IC50 (PC-3 [25]): 5.07 µM

B1: Putative nitroreductase (Staphylococcus saprophyticus subsp. saprophyticus ATCC 15305 = NCTC 7292) (protein)
chain: T1 sequence (Q4A0P1 whole entry)
Km [26]: 15.7 µM
kcat [26]: 0.1 s⁻¹
kcat/Km [26]: 8270 M⁻¹ s⁻¹
Km [27]: 137 µM
kcat [27]: 0.315 s⁻¹
kcat/Km [27]: 2300 M⁻¹ s⁻¹
Km [28]: 104 µM
kcat [28]: 0.404 s⁻¹
kcat/Km [28]: 3900 M⁻¹ s⁻¹
Km [29]: 444 µM
kcat [29]: 3.1 s⁻¹
kcat/Km [29]: 6970 M⁻¹ s⁻¹
Km [30]: 9.95 µM
kcat [30]: 0.234 s⁻¹
kcat/Km [30]: 26500 M⁻¹ s⁻¹
Km [31]: 14 µM
kcat [31]: 0.37 s⁻¹
kcat/Km [31]: 26500 M⁻¹ s⁻¹
Km [32]: 255 µM
kcat [32]: 3.4 s⁻¹
kcat/Km [32]: 13300 M⁻¹ s⁻¹
